Rows were chosen to be rich in hits. Some 3.1% of all compounds tested hit in one or more screens of this group.
KCNQ1 inh = human KCNQ1 channel inhibition | P51787 | CHO-K1 KCNQ1, FluxOR thallium flux fluorescence; hits give high values | B-score at 10 µM | actives 1.3% (n = 310,000) | AID 2642;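 active = compounds whose thallium flux B-score, printed positive for inhibition, exceeds three library SD while starting fluorescence stays within three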;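 note: channel opened by potassium depolarization with thallium stimulus after 20 min compound exposure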
KCNK9 inh = inhibitors of human KCNK9 two-pore domain potassium channel; B-score at 10 µM; Q9NPC2; actives 1.2% (n = 310,000); HEK293 KCNK9, FluxOR thallium flux fluorescence; hits give low values;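 active = ratio B-score over 3 SD below the library mean, with starting fluorescence within 5 SD of its mean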;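 note: negative B-score means less thallium flux so channel inhibition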
KCNQ1 pot = human KCNQ1 channel potentiation or activation | B-score at 10 µM | AID 2648 | P51787 | actives 0.35% (n = 310,000) | CHO-K1 KCNQ1, thallium flux FluxOR fluorescence; hits give high values;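 active = fluorescence ratio B-score, a plate-corrected score, at least three library SD, with initial intensity B-score within 5 SD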
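Assay system: CHO-K1 cells stably expressing KCNQ1; Medium: assay buffer with matched DMSO; Also added: K+/Tl+ depolarizing stimulus; Dosing: single dose; Timing: dye 90 min, compound 20 min, room temperature; Measured by: kinetic FluxOR thallium fluorescence, 10-s 1-Hz baseline, 110-s post-stimulus read; Read-out: peak-minus-minimum fluorescence over initial fluorescence, negative-control normalized, B-scored.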
KCNK3 block = human KCNK3 channel inhibition, primary screen | O14649 | CHO-KCNK3 thallium flux, FluxOR fluorescence; hits give low values | B-score at 10 µM | actives 0.84% (n = 340,000);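 active = B-score under library mean minus 4 SD, starting fluorescence ratio at most library mean plus 5 SD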;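 note: more negative B-score means stronger inhibition of thallium flux through KCNK3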
Target sequence (O14649 whole entry, looked up): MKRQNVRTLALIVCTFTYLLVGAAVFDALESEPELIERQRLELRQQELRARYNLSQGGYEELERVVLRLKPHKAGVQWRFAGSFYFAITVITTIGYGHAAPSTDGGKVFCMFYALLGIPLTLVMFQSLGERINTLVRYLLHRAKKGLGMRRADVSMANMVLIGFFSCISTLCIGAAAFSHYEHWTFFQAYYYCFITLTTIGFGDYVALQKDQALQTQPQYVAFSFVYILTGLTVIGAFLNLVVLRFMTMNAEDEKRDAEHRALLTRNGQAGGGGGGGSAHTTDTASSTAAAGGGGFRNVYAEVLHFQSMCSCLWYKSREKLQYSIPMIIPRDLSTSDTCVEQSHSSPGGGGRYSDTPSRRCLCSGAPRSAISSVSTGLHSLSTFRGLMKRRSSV
hERG protect = compounds protecting human hERG from proarrhythmic drug block. Q12809. CHO-hERG, FluxOR thallium flux, dofetilide IC70 present. activation (rescue from dofetilide block), less the hit threshold, % at 10 µM. actives 0.51% (n = 310,000). AID 1511;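 active = activation above the mean of controls blocked by dofetilide plus 5 SD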;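 note: thallium influx through hERG after potassium depolarization seen as dye fluorescence rise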
Active calls of the source: *; i = inactive; / = no result given.

SMILES	KCNQ1 inh	KCNK9 inh	KCNQ1 pot	KCNK3 block	hERG protect
Nc1ncnc2c1ncn2[C@@H]1O[C@H](CNS(=O)(=O)c2ccc3c(c2)CCN(C(=O)C(F)(F)F)C3)[C@@H](O)[C@H]1O	/	/	/	i	/
CCCCCCOc1ccc(/C(C)=N/NC2=NCCN2)cc1	13*	i	i	i	-32.2
CC(=O)Nc1ccc(Br)c2ccccc12	i	i	i	i	-10.7
CN1CCS/C1=C/C=C1\SC(=S)N(CC(=O)O)C1=O	14*	i	i	i	-32.0
O=C(C[n+]1ccccc1)N/N=C/c1cc(Br)ccc1O	i	i	i	i	-9.0
NNC(=O)c1ccc(COc2ccc3ccccc3c2)o1	i	i	i	i	-1.3
O=C(CSc1cn[nH]n1)Nc1cccc(C(F)(F)F)c1	i	-7.53*	i	i	-9.8
O=C(c1cc(-c2ccccc2Cl)nc2ccccc12)N1CCN(c2ccccc2O)CC1	6*	i	i	i	-25.6
Cc1sc2ncnc(NCC3COc4ccccc4O3)c2c1C (stereo unspecified)	i	i	i	i	-21.1
C=CCN1C(=O)c2ccc(C(=O)N(CC)CC(=O)Nc3cc(Cl)ccc3C)cc2C1=O	i	i	i	i	1.9
CC(C)c1ccc2c(c1)CCC1C(C)(CN)CCCC21C (stereo unspecified)	9*	i	i	i	-12.0
C/C(=C\C(=O)c1ccccc1)NNC(=O)c1ccc(Cl)cc1	i	i	i	i	6.5*
CCN(CC)S(=O)(=O)c1ccc(C(=O)/C=C/c2ccc(-c3ccc([N+](=O)[O-])cc3)o2)cc1	i	i	i	-9.26*	-13.5
Cc1cc(C)cc(NC(=O)NCC2CCN(Cc3cc(C)ccc3C)CC2)c1	i	i	i	i	-9.1
CC(C)(C)c1cc(O)c(C(C)(C)C)cc1O	i	-8.51*	8*	/	-9.0
COCCn1c(SCc2ccc(C(=O)OC)o2)nc2ccccc2c1=O	/	/	/	i	/
COc1ccc(Br)cc1CSC(=N)N	i	i	i	i	-8.8
O=C1C(Cl)=C(N2CCCC2)C(=O)N1c1ccc(F)cc1	i	i	i	i	-7.3
N#Cc1cc(-c2ccc(Cl)cc2)cnc1Sc1ccccc1	i	i	i	i	-11.2
O=C(Nc1ccc(CN2CCOCC2)cc1)c1ccc(-c2cccc(Cl)c2)o1	i	i	i	i	-29.9
Cc1ccc(C(C)C)c(OCCCN2CCc3ccccc3C2)c1	i	i	i	i	-7.7
COC(=O)c1cn(NC(=O)CCC2CCCC2)c(=O)c2ccccc12	i	i	i	i	5.8*
CC(C)(C)n1nnnc1C(c1cc2cc3c(cc2[nH]c1=O)OCCO3)N1CCSCC1 (stereo unspecified)	i	i	22*	i	9.2*
CCCn1cc(CN2CCC(n3nccc3NC(=O)c3ccccc3)CC2)c(C)n1	i	i	i	i	-6.3
O=[N+]([O-])c1cc([N+](=O)[O-])c2c(=Nc3ccccc3)n(-c3ccccc3)n(O)c2c1	6*	i	i	-9.88*	-29.1
SMILES	KCNQ1 inh	KCNK9 inh	KCNQ1 pot	KCNK3 block	hERG protect
Cc1ccc(Oc2cc(NC(=O)CCCn3nc([N+](=O)[O-])c(Cl)c3C)cc([N+](=O)[O-])c2)cc1	7*	i	i	i	-12.9
COc1ccc(NC(=S)NC(=O)c2ccc(Br)o2)cc1	i	i	17*	i	9.4*
COc1ccccc1Oc1ccc(N2CC(C(=O)OCC(=O)c3ccccc3)CC2=O)cc1 (stereo unspecified)	i	i	i	i	-5.2
CCOc1ccc(-n2c(-c3ccc(Br)cc3)c[n+]3c2CCCCC3)cc1	8*	i	i	i	-22.6
CC1(C)Cc2cccc(OCC(=O)N3CCN(S(=O)(=O)c4ccc(F)cc4)CC3)c2O1	i	i	i	i	-12.2
CS(=O)(=O)c1cccc(-c2nnc(NC(=O)CCS(=O)(=O)c3ccccc3)o2)c1	i	i	i	i	-5.9
COc1ccc(-c2cc(-c3nc4ccccn4c3NCc3ccccc3)ccc2OC)cc1	/	/	/	-8.7*	/
COc1ccccc1NCC(=O)n1nc(C)cc1C	i	i	i	i	6.7*
COc1cccc(Oc2ccc(C(F)(F)F)cc2NC(=O)C2=COCCO2)c1	10*	i	i	i	-8.3
CS(=O)(=O)c1cccc(C(=O)OCC(=O)Nc2ccc3c(c2)OCO3)c1	/	/	/	i	/
CCOC(=O)CC1=C(C(=O)OCC)C(c2cccnc2)C(C#N)=C(N)O1 (stereo unspecified)	i	i	i	i	-11.7
CN(C)S(=O)(=O)N(CC(=O)N(Cc1ccccc1)Cc1ccccc1)c1ccccc1	i	i	i	i	-17.4
O=C(Nc1ccccc1)c1cccc(S(=O)(=O)NCc2ccco2)c1	i	i	i	i	7.3*
Oc1c(C=Nc2ccc(Cl)cn2)sc2ccccc12	i	i	i	i	-13.4
CCOC(=O)Cn1c(S(=O)(=O)Cc2ccc(Cl)cc2)nc(-c2ccccc2)c1-c1ccccc1	i	-6.76*	i	i	-12.1
O=S(=O)(Cc1cc(Oc2ccccc2)nc(-c2ccccc2)n1)c1ccccc1	i	i	i	i	-7.6
Cc1ccccc1Nc1nc(-c2sc(NC(=O)c3ccc([N+](=O)[O-])cc3)nc2C)cs1	7*	i	i	/	-11.9
O=C1/C(=C\c2ccc(O)c(O)c2)C(c2ccccc2)=NN1c1ccccc1	6*	i	i	i	-29.4
CC(C)(C)c1ccc(OCc2ccc(C(=O)N/N=C/c3ccc([N+](=O)[O-])cc3)o2)cc1	7*	i	i	i	-15.1
Cc1nn(-c2ccccc2)c(N2CCCC2)c1/C=N/NC(=O)c1cccc(S(=O)(=O)Nc2ccc(Cl)cc2)c1	7*	i	i	i	-2.4
Cc1ccc2nc(C)c(CN3CCN(c4ccc([N+](=O)[O-])cc4Cl)CC3)n2c1	9*	i	i	i	-17.0
Cn1nc(C(=O)NNC(=O)c2ccccc2Br)c2ccccc2c1=O	/	/	/	i	/
COc1cccc(CN(C)C(=O)c2cc(-c3ccc(F)cc3)nc3ccccc23)c1	11*	i	i	-8.93*	-33.1
O=C(N/N=C/c1sc(N2CCOCC2)nc1-c1ccccc1)c1ccccc1O	9*	i	i	i	-13.0
O=C(NNC(=S)NCCc1ccccc1)c1ccc(Br)s1	8*	i	i	i	-2.6
COC(=O)c1c(Cc2ccccc2Cl)c[nH]c1C	i	i	i	i	-7.4
Cc1ccc(CN2CC(C(=O)N3CC=C(c4ccccc4)CC3)CC2=O)cc1 (stereo unspecified)	i	i	i	i	-16.9
C#Cc1ccc(CN2CCC(C(=O)Nc3ccc(Oc4ccccc4)nc3)CC2)cc1	6*	i	i	i	-11.2
CCN(CC)CCN(C(=O)c1ccc2c(c1)CCCC2)c1nc2c(C)cccc2s1	8*	i	i	i	-13.6

Bioassay records deposited in PubChem by Johns Hopkins Ion Channel Center.
